{"source": "paper PMC11839910", "about": "(Nature Communications, 2025)", "key": {"[1]": {"molecular_target": "human serum albumin (HSA) (Homo sapiens, UniProt P02768)", "sequence (P02768 25-609)": "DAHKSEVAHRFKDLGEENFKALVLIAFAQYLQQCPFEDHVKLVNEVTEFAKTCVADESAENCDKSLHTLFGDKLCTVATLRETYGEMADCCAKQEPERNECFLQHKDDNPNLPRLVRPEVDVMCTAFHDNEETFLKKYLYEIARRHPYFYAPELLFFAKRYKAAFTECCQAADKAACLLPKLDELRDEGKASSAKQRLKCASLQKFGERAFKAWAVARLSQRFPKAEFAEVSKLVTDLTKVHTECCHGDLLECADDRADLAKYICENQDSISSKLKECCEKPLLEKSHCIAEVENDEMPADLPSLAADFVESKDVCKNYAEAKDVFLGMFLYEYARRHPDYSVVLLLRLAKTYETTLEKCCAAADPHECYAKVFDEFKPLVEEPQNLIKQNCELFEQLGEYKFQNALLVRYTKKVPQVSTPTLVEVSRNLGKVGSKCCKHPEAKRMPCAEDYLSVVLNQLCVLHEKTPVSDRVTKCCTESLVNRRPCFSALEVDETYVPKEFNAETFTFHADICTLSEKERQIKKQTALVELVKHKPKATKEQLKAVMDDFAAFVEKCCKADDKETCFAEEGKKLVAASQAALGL", "assay_type": "in vitro ADME", "details": "intact protein LC-MS"}, "SOD1^G93A [2]": {"molecular_target": "T1, SOD1^G93A (Homo sapiens, UniProt P00441, G94A)", "T1 sequence (P00441 2-154 G94A limits assumed)": "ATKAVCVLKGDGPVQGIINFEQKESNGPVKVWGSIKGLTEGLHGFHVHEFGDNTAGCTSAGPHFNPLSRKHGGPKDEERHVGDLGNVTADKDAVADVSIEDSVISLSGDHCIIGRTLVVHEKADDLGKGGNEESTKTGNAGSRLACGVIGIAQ", "assay": "Intact protein LC-MS of covalent drug candidates with purified SOD1^G93A", "assay_type": "binding"}, "SOD1^G93A [3]": {"molecular_target": "T1, SOD1^G93A", "assay_type": "binding", "details": "transgenic ALS^G93A mouse brain homogenate"}, "SOD1^G93A [4]": {"molecular_target": "T1, SOD1^G93A", "assay": "In vivo target engagement", "summary_of_the_method": "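Hemizygous B6SJL-Tg(SOD1*G93A)1Gur/J mice (15–30 weeks, either sex) were dosed in PBS or water (<2% final DMSO): 10 mg/kg IV, 12.5 or 30 mg/kg SC, or 20 mg/kg SC with collection at 1 h. Blood and brain underwent chloroform–ethanol extraction, then intact-protein C4 LC-MS for %TE against a 37% METE. Doses were re-estimated as old dose × (METE/%TE). Duplicate.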"}, "SOD1^G93A mouse model": {"tested_on": "SOD1^G93A mouse model", "details": "cited from earlier work"}, "[5]": {"assay": "Solubility limit in IV dose formulation", "assay_type": "physicochemical"}, "albumin": {"tested_on": "albumin", "details": "cited from earlier work"}}, "note": "“Also recorded” adds a separate entry of the source.", "data": [{"smiles": "C=CC(=O)N1CCC[C@@H](n2nc(-c3ccc(Oc4ccccc4)cc3)c3c(N)ncnc32)C1", "note": "[ibrutinib]", "values": [{"measurement": "covalent binding to HSA", "setting": "[1]", "value": "minimal binding; also recorded: limited, but detectable covalent binding"}]}, {"smiles": "O=c1c2ccccc2[se]n1-c1ccccc1", "note": "[ebselen]", "values": [{"measurement": "proposed MoA confirmed by intact drug-protein mass (D1)", "setting": "SOD1^G93A [2]", "value": "confirms its proposed MoA"}, {"measurement": "in vitro target engagement in target tissue homogenate (predicted mass shift)", "setting": "SOD1^G93A [3]", "value": "show the predicted mass shifts"}, {"measurement": "METE reached in vivo (D5)", "setting": "SOD1^G93A [4]; at ~22% of LD50 (20 mg/kg SC, 1 h)", "value": "could not be reached"}, {"measurement": "effect on SOD1 in vivo (modification of SOD1^G93A)", "setting": "SOD1^G93A [4]; brain and blood of dosed SOD1^G93A mouse", "value": "promoting cysteinylation (in brain) and glutathionylation (in blood)"}, {"measurement": "covalent binding to HSA", "setting": "[1]", "value": "showed drug-related mass shifts with HSA"}, {"measurement": "survival", "setting": "SOD1^G93A mouse model", "value": "improves survival"}]}, {"smiles": "CCN(CC)C(=S)SSC(=S)N(CC)CC", "note": "[disulfiram]", "values": [{"measurement": "proposed MoA confirmed by intact drug-protein mass (D1)", "setting": "SOD1^G93A [2]", "value": "shows the predicted molecular mass"}, {"measurement": "METE reached in vivo (D5)", "setting": "SOD1^G93A [4]; at a 20 mg/kg dose imposed by solubility limit", "value": "could not be reached"}, {"measurement": "covalent binding to HSA", "setting": "[1]", "value": "showed drug-related mass shifts with HSA"}, {"measurement": "solubility", "setting": "[5]", "value": 4000, "unit": "µg/mL"}, {"measurement": "plasma protein binding via albumin", "setting": "albumin", "value": "high plasma protein binding"}]}, {"smiles": "[O-][S+]1CCCCS1", "note": "(stereo not shown) [S-XL6, 1,2-dithiane-1-oxide]", "values": [{"measurement": "proposed MoA confirmed by intact drug-protein mass (D1)", "setting": "SOD1^G93A [2]", "value": "confirms the proposed MoA"}, {"measurement": "in vitro target engagement in target tissue homogenate (predicted mass shift)", "setting": "SOD1^G93A [3]", "value": "show the predicted mass shifts"}, {"measurement": "in vivo target engagement, detection of drug-protein complex", "setting": "SOD1^G93A [4]; brain, 1-hr post-dose via SC", "value": "successful detection of cross-linked dimer"}, {"measurement": "covalent binding to HSA", "setting": "[1]", "value": "negligible binding; also recorded: no detectable HSA binding"}]}, {"smiles": "N.N.[Cl][Pt][Cl]", "note": "[cisplatin]", "values": [{"measurement": "proposed MoA confirmed by intact drug-protein mass (D1)", "setting": "SOD1^G93A [2]", "value": "shows the predicted molecular mass"}]}, {"smiles": "C=CC(=O)N1CCN(c2nc(=O)n(-c3c(C)ccnc3C(C)C)c3nc(-c4c(O)cccc4F)c(F)cc23)[C@@H](C)C1", "note": "[sotorasib]", "values": [{"measurement": "covalent binding to HSA", "setting": "[1]", "value": "negligible binding"}]}, {"smiles": "CN(C)C/C=C/C(=O)Nc1cc2c(Nc3ccc(F)c(Cl)c3)ncnc2cc1O[C@H]1CCOC1", "note": "[afatinib]", "values": [{"measurement": "covalent binding to HSA", "setting": "[1]", "value": "minimal binding; also recorded: limited, but detectable covalent binding"}]}]}
